Tests used:
[1] = target: T1, Muscarinic acetylcholine receptor M4 (Homo sapiens, UniProt P08173); assay: Positive allosteric modulation of human M4 receptor expressed in CHO cells coexpressing Gqi5 assessed as increase in acetylcholine-induced calcium mobilization; format: functional, cell-based
T1 sequence (P08173 whole entry): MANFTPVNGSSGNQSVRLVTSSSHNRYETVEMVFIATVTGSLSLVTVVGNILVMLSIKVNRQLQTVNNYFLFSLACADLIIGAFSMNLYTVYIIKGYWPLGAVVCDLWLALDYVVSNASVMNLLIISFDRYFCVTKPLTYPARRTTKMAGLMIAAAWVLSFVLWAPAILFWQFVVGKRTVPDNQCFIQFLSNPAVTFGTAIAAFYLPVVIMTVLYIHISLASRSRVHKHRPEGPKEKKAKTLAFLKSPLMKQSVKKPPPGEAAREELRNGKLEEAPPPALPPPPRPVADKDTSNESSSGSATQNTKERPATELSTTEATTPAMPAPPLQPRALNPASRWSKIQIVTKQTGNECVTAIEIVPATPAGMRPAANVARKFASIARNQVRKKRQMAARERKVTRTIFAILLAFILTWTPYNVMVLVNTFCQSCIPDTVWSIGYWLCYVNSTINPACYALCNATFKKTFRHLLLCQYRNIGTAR
How it was run: (§1)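 Calcium mobilization in CHO cells expressing hM4 with Gqi5. Compound added in presence of a fixed EC20 concentration of acetylcholine. Values are means of three independent experiments, each run in triplicate.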

[2] = target: T2, Muscarinic acetylcholine receptor M4 (Homo sapiens) (UniProt P08173); assay: Positive allosteric modulation of human M4 receptor expressed in CHO cells coexpressing Gqi5 assessed as increase in acetylcholine-induced calcium mobilization relative to acetylcholine; format: functional, cell-based; how it was run: as §1
T2 sequence (whole entry): T1 sequence (P08173 whole entry)

[3] = Oral bioavailability in rat at 10 mg/kg; format: ADME, organism-based; conditions: in vivo
How it was run: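 Rat oral bioavailability from a 10 mg/kg solution dose. Separately, the HCl salt was dosed as a suspension.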

[4] = Elimination half life in dog at 3 mg/kg, iv or po; format: ADME, organism-based, Canis lupus familiaris; conditions: in vivo, read-out: beta t1/2 (converted)
[5] = Volume of distribution at steady state in dog at 3 mg/kg, iv or po; format: ADME, organism-based, Canis lupus familiaris; conditions: in vivo, read-out: Vdss
How it was run: (§2)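 Dog IV and PO pharmacokinetics. Oral bioavailability from a 3 mg/kg suspension dose of the HCl salt.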

[6] = Oral bioavailability in dog at 3 mg/kg; format: ADME, organism-based, Canis lupus familiaris; conditions: in vivo; how it was run: as §2
[7] = system: Cynomolgus monkey; assay: Elimination half life in cynomolgus monkey at 10 mg/kg, iv; format: ADME, organism-based, Macaca fascicularis; conditions: in vivo
[8] = system: Cynomolgus monkey; assay: Volume of distribution at steady state in cynomolgus monkey at 10 mg/kg, iv; format: ADME, organism-based, Macaca fascicularis; conditions: in vivo
[9] = Oral bioavailabilty in cynomolgus monkey at 10 mg/kg; format: ADME, organism-based, Macaca fascicularis; conditions: in vivo
How it was run: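 Cynomolgus monkey oral bioavailability from a 10 mg/kg solution dose of the HCl salt.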

[10] = target: T3, Cytochrome P450 1A2 (Homo sapiens, UniProt P05177); assay: Inhibition of CYP1A2 (unknown origin); format: ADME
T3 sequence (P05177 whole entry): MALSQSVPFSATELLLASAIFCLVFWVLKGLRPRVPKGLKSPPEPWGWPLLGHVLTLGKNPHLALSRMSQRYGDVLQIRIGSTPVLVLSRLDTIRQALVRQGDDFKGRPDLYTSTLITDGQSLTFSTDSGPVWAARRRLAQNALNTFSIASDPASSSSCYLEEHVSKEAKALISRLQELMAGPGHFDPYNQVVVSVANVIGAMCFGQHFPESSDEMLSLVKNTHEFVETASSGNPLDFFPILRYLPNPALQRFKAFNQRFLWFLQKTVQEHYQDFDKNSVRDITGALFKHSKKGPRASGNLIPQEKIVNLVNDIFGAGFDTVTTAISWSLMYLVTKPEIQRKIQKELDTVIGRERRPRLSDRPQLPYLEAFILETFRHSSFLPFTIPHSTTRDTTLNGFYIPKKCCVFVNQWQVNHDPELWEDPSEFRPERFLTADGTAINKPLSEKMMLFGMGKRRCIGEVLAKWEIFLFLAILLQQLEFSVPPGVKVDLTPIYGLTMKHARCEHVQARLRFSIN

[11] = target: Cytochrome P450 2C9 (Homo sapiens, UniProt P11712); assay: Inhibition of CYP2C9 (unknown origin); format: ADME
[12] = target: Cytochrome P450 2D6 (Homo sapiens, UniProt P10635); assay: Inhibition of CYP2D6 (unknown origin); format: ADME
[13] = target: Cytochrome P450 3A4 (Homo sapiens, UniProt P08684); assay: Inhibition of CYP3A4 (unknown origin); format: ADME
[14] = system: Rattus norvegicus; assay: Elimination half-life in Sprague-Dawley rat at 0.1 to 1 mg/kg, iv; format: ADME, organism-based; conditions: in vivo
[15] = Brain to plasma permeability coefficient, Kp of the compound in Sprague-Dawley rat at 0.1 to 0.2 mg/kg, iv measured at 0.25 hrs post dose; format: ADME, organism-based
How it was run: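 Sprague-Dawley rats were dosed IV at 0.1–0.2 mg/kg, with brain and plasma sampled at 0.25 hr. Brain:plasma Kp was calculated, with Kp,uu where unbound fractions were available.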

[16] = system: MDR1 (P-gp); assay: Efflux ratio of permeability in MDCK2-MDR1 cells; format: ADME, cell-based, Canis lupus familiaris; conditions: dog, MDCK-MDR1
[17] = Unbound plasma concentration in human; format: ADME, cell-free
[18] = Unbound plasma concentration in rat; format: ADME, cell-free
[19] = Unbound brain concentration in rat; format: ADME, tissue-based

Cytochrome P450 3A4, sequence (P08684 whole entry): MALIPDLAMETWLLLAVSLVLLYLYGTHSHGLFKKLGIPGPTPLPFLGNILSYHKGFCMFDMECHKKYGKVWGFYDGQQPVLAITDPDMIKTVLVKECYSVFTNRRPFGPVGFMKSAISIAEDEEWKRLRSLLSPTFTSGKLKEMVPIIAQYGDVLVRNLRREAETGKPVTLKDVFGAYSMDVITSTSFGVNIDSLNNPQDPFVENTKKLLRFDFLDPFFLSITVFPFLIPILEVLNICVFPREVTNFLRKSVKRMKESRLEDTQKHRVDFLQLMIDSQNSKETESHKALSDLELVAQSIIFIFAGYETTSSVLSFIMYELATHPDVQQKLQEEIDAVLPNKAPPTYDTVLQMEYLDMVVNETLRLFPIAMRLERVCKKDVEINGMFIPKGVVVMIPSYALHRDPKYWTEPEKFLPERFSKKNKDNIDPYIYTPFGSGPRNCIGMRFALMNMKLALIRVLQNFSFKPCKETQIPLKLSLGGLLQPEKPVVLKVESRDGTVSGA
Cytochrome P450 2D6, sequence (P10635 whole entry): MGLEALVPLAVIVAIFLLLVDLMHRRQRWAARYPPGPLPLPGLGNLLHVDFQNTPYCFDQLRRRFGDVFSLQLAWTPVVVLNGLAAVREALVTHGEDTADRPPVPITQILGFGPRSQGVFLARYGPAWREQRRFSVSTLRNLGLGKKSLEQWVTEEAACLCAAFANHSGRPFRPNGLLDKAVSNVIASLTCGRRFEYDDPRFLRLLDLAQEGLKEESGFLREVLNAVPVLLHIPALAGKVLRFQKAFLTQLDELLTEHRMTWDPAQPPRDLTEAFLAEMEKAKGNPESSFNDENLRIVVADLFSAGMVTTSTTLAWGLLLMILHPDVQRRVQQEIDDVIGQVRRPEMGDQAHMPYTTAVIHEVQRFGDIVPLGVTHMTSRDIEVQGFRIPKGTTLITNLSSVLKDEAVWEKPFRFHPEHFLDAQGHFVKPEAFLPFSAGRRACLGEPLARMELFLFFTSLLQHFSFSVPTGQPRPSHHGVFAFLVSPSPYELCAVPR
Cytochrome P450 2C9, sequence (P11712 whole entry): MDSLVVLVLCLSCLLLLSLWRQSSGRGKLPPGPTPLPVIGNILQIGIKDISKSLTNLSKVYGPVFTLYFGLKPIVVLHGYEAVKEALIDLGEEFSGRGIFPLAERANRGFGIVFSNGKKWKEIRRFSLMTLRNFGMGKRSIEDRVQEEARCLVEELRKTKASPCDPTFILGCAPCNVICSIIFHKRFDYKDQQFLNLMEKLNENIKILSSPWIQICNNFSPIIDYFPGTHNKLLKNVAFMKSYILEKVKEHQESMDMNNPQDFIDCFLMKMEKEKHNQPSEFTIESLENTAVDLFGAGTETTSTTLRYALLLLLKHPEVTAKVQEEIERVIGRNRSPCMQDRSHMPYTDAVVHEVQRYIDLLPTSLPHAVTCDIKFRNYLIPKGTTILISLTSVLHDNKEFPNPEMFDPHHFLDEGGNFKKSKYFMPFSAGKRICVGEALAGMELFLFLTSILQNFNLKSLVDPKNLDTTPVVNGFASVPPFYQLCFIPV

SMILES	EC50 ([1]; read-out: EC50) [nM]	%max [2] [%]	also measured
Cc1nnc2sc(C(=O)NCc3ccc(-c4cnccn4)cc3)c(N)c2c1C	159	63	
Cc1nnc2sc(C(=O)NCc3ccccc3-c3ccccc3)c(N)c2c1C	> 10000	30	
Cc1nnc2sc(C(=O)NCc3cccc(Br)c3)c(N)c2c1C	185	84	EC50 ([1]; read-out: pEC50 (converted)): 170 nM
Cc1ncc(-c2ccc(CNC(=O)c3sc4nnc(C)c(C)c4c3N)cc2)cn1	230	65	EC50 ([1]; read-out: pEC50 (converted)): 214 nM
Cc1nnc2sc(C(=O)NCc3ccc(-c4ccnnc4)cc3)c(N)c2c1C	56	96	
COc1ncc(-c2ccc(CNC(=O)c3sc4nnc(C)c(C)c4c3N)cc2)cn1	84	91	
Cc1nnc2sc(C(=O)NCc3ccc(-c4cccnc4F)cc3)c(N)c2c1C.Cl			bioavailability [3]: 54%; half-life [4]: 1 h; Vd [5]: 0.7 L/kg; bioavailability [6]: 47%; beta t1/2 [7]: 1.3 h; Vdss [8]: 0.87 L/kg; bioavailability [9]: 4.7%
Cc1nnc2sc(C(=O)NCc3ccc(-c4ccncc4)cc3)c(N)c2c1C	36	83	IC50 [10]: 9700 nM; IC50 [11]: 2300 nM; IC50 [12]: 1300 nM; IC50 [13]: 340 nM; beta t1/2 [14]: 1.5 h; Kp [15]: 0.94; efflux ratio [16]: 1.1; fraction unbound [17]: 0.013; fraction unbound [18]: 0.037; fraction unbound [19]: 0.042

Second part, led by results:

EC50 ([1]; read-out: EC50) [nM]	%max [2] [%]	SMILES	also measured
319	49	Cc1nnc2sc(C(=O)NCc3ccc(-c4ccccc4)cc3)c(N)c2c1C	EC50 ([1]; read-out: pEC50 (converted)): 295 nM
994	68	Cc1cc(-c2ccc(CNC(=O)c3sc4nnc(C)c(C)c4c3N)cc2)cnc1F	
1650	41	Cc1nnc2sc(C(=O)NCc3cccc(-c4ccccc4)c3)c(N)c2c1C	
